Assay outcomes as filed in PubChem BioAssay.
The list is not random: actives were taken first. Their share in the collection is about 2.7%.
pPAFAH inh = pPAFAH (human) enzyme inhibition | AID 463082 | inhibition, % at 3.39 µM | recombinant pPAFAH, FP-rhodamine probe fluorescence polarization | actives 1.5% (n = 330,000);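 active means inhibition above the mean inhibition across the screen plus 3 SD, cut at about 25% in these data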;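 further: inhibitors block binding of the rhodamine activity-based probe so polarization drops; 0% = enzyme with DMSO and 100% = wells lacking pPAFAH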
PAFAH1B2 inh = blocks human PAF acetylhydrolase 1b catalytic subunit 2. recombinant PAFAH1B2, FP-rhodamine activity probe, fluorescence polarization. actives 1.2% (n = 340,000). inhibition, % at 3.39 µM. AID 492953;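 active means inhibition above the mean of all tested compounds plus 3 SD, cut at about 24% in these data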;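 further: 0% = enzyme with DMSO and 100% = wells lacking PAFAH1B2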
Target sequence (P68402 whole entry, looked up): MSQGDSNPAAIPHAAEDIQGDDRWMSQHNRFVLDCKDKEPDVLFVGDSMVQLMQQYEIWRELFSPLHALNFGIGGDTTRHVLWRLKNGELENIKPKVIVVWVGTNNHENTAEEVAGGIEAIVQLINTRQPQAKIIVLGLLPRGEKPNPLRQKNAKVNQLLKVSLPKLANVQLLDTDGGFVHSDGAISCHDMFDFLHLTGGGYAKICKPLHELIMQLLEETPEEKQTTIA
ARFGAP1 inh = rat ARFGAP1 inhibition. actives 0.26% (n = 360,000). Arfgap1-stimulated ARF1 GTP hydrolysis, GDP FP detection. inhibition, % at 16.5 µM;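 active means inhibition above a per-plate limit, mean inhibition of low control wells plus 3 SD, cut at about 25% in these data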;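 further: 0% = DMSO wells with enzyme and 100% = wells lacking Arfgap1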
Target sequence (Q62848 1-136 limits assumed): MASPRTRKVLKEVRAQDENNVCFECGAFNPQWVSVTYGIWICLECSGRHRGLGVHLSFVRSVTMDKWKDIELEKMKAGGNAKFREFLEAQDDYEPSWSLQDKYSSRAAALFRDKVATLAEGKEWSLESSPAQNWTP
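Replicates: Single well per compound | Assay system: Truncated rat Arfgap1 GAP domain | Control set: No-Arfgap1 wells (100%) versus DMSO full-reaction wells (0%) | Times: Enzyme reaction 120 min at 25 °C after 20 min preincubation | Reagent: Human ARF1(Δ1-17)-GTP substrate | Measured by: Tracer-displacement fluorescence polarization with EDTA stop, 620/688 nm | Measure: Percent inhibition of Arfgap1-stimulated GTP hydrolysis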
PAFAH1B3 FP inh = inhibitors of human PAFAH1B3 | recombinant PAFAH1B3, FP-rhodamine probe, fluorescence polarization | inhibition, % at 3.39 µM | actives 0.28% (n = 340,000);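 active means inhibition above the screen-wide average of all tested compounds plus 3 SD, cut at about 25% in these data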;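 further: 0% = enzyme with DMSO only and 100% = wells lacking PAFAH1B3 protein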
PAFAH2 FP inh = PAFAH2 (human) inhibition; Q99487; AID 492956; inhibition, % at 3.39 µM; recombinant PAFAH2, FP-rhodamine activity probe, fluorescence polarization; actives 0.99% (n = 340,000);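 active means inhibition above the mean over all tested compounds plus 3 SD, cut at about 30% in these data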;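 further: inhibitors block probe labeling of enzyme so polarization drops; 0% = enzyme with DMSO and 100% = wells lacking PAFAH2 protein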
ASAP1 GAP inh = blocks human ASAP1-stimulated Arf1 GTP hydrolysis | Q9ULH1 | GDP FP detection | inhibition, % at 16.5 µM | actives 0.19% (n = 360,000) | AID 624377; in the data active means inhibition above about 25%;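 further: 0% = vehicle with enzyme and substrate and 100% = no enzyme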
PAFAH1B3 conf FP = PAFAH1B3 (human) inhibition, confirmed. AID 493032. actives 30% (n = 390). inhibition, % at 3.39 µM. shares compounds with PAFAH1B3 FP inh. recombinant PAFAH1B3, FP-Rh activity-based probe, fluorescence polarization;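 active means average inhibition over triplicate runs above the hit cutoff set in the earlier primary screen, cut at about 25% in these data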;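 further: 0% = enzyme with DMSO and 100% = wells lacking PAFAH1B3 protein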
* = called active by the depositor.

For CC1(C(=O)NS(=O)(=O)c2ccccc2)CCN1C(=O)CCc1ccccc1 (stereo not drawn) the results were ARFGAP1 inh -1.9 and ASAP1 GAP inh -6.5.
For COc1ccc(N2CCN(C(=O)NC3CCCCC3)CC2)cc1 the results were pPAFAH inh -1.6, PAFAH1B2 inh -2.4, ARFGAP1 inh -15.1, PAFAH1B3 FP inh -1.1, PAFAH2 FP inh -3.6 and ASAP1 GAP inh -4.2.
Screening CC(=O)C1=C(C)NC(SCC(=O)c2ccc(Cl)cc2)=C(C#N)C1c1ccco1 (stereo not drawn) returned pPAFAH inh 15.5, PAFAH1B2 inh 1.8, ARFGAP1 inh 9.7, PAFAH1B3 FP inh 13.8, PAFAH2 FP inh 14.8 and ASAP1 GAP inh 8.1.
`Cc1ccc(NC2=CC(=O)C(=O)c3ccccc32)c(C)c1` gave pPAFAH inh 2.9, PAFAH1B2 inh 5.8, ARFGAP1 inh 9.4, PAFAH1B3 FP inh 39.8*, PAFAH2 FP inh 5.4, ASAP1 GAP inh 5.7 and PAFAH1B3 conf FP 17.4.
`O=[N+]([O-])c1ccc(N/N=C/c2ccccc2O)cc1` gave pPAFAH inh 9.2, PAFAH1B2 inh 9.3, ARFGAP1 inh 20.1, PAFAH1B3 FP inh 26.1*, PAFAH2 FP inh 5.6, ASAP1 GAP inh 19.5 and PAFAH1B3 conf FP 14.9.
`CS(=O)(=O)c1ccccc1C(=O)Nc1cc(Cl)ccc1-n1cncn1` gave pPAFAH inh -1.8, PAFAH1B2 inh -3.1, ARFGAP1 inh -8.9, PAFAH1B3 FP inh 1.2, PAFAH2 FP inh 5.7 and ASAP1 GAP inh -8.8.
For Cc1cn2c(N)c(C=C3C=C(Cl)C(=O)C(Cl)=C3)c(=O)nc2s1 the results were PAFAH1B2 inh 8.8, ARFGAP1 inh -19.4, PAFAH1B3 FP inh 35.4*, PAFAH2 FP inh 6.2, ASAP1 GAP inh 0.0 and PAFAH1B3 conf FP 22.9.
Screening O=C(O)CCN1C(=O)C2C3CC(C2C1=O)C1C(c2ccccc2)c2sc(=O)n(-c4ccccc4)c2SC31 (stereo not drawn) returned pPAFAH inh 3.7, PAFAH1B2 inh 10.5, ARFGAP1 inh -0.5, PAFAH1B3 FP inh 3.5, PAFAH2 FP inh 2.3 and ASAP1 GAP inh 3.7.
COc1ccccc1NC(=O)Nc1nc(C(N)CC(C)C)cs1 (stereo not drawn) was read as ARFGAP1 inh 9.5 and ASAP1 GAP inh -12.6.
Cc1cccc(C(=O)Oc2ccc(/C=N/NC(=O)c3cc(O)cc(O)c3)cc2)c1 was read as PAFAH1B2 inh 5.1, ARFGAP1 inh -10.8, PAFAH1B3 FP inh 26.3*, PAFAH2 FP inh -16.6, ASAP1 GAP inh -1.5 and PAFAH1B3 conf FP 12.0.
For Cc1ccc(-n2[nH]c(C)c(/C=N/NC(=O)c3ccc(O)cc3O)c2=O)cc1 the results were pPAFAH inh 13.1, PAFAH1B2 inh 14.4, PAFAH1B3 FP inh 26.7*, PAFAH2 FP inh 6.7 and PAFAH1B3 conf FP 14.3.
Screening O=C(COC(=O)c1ccco1)Nc1ccc2[nH]c(=O)[nH]c2c1 returned pPAFAH inh -1.1, PAFAH1B2 inh -4.1, ARFGAP1 inh 10.9, PAFAH1B3 FP inh 5.5, PAFAH2 FP inh -1.7 and ASAP1 GAP inh -17.9.
`O=c1cc(CCl)nc2sc3ccccc3n12` gave pPAFAH inh 7.0, PAFAH1B2 inh -2.8, ARFGAP1 inh 1.9, PAFAH1B3 FP inh 59.6*, PAFAH2 FP inh -1.0, ASAP1 GAP inh 3.8 and PAFAH1B3 conf FP 72.7*.
CCN(CC)c1ccc(/C=N/NC(=O)Cc2nnc(NC(=O)Nc3ccccc3)s2)cc1 was read as pPAFAH inh 19.8, PAFAH1B2 inh 18.6, ARFGAP1 inh -5.2, PAFAH1B3 FP inh 35.4*, PAFAH2 FP inh 15.8, ASAP1 GAP inh 2.8 and PAFAH1B3 conf FP 26.3*.
Screening CC(=O)N(/N=C1\Sc2ccccc2C1=O)c1cccc(C)c1 returned pPAFAH inh -6.4, PAFAH1B2 inh 7.2, ARFGAP1 inh 7.0, PAFAH1B3 FP inh 42.1*, PAFAH2 FP inh 7.4, ASAP1 GAP inh 6.2 and PAFAH1B3 conf FP 53.6*.
`Cc1[nH]c2ccccc2c1CC(=O)Nc1ccc(Nc2cccnc2)c(-c2ccc(OC(F)(F)F)cc2)c1` gave ARFGAP1 inh 21.5 and ASAP1 GAP inh 14.4.
CCCC[n+]1c2ccccc2cc2ccccc21 was read as pPAFAH inh 3.3, PAFAH1B2 inh 7.5, ARFGAP1 inh 10.9, PAFAH1B3 FP inh 26.8*, PAFAH2 FP inh 3.2, ASAP1 GAP inh -2.1 and PAFAH1B3 conf FP 35.2*.
